In ChEMBL document CHEMBL3286319, “Hyafurones, hyapyrrolines, and hyapyrones: polyketides from Hyalangium minutum” (J Nat Prod, 2014):
In brackets after ≈: the same amount, converted by molar mass. Activity calls are given as the source filed them. No cut-off for these calls is given here.

What follows are compounds tested on Trypanosoma brucei rhodesiense (assay: Antiparasitic activity against Trypanosoma brucei rhodesiense). Conditions: not given.
Format: functional, organism-based

SMILES | Activity
CC1=C(CC(O)CC(O)\C=C/C=C/C(C)=C/C=C/C(C)C(O)C(C)CCc2ccccc2)OC(C)(O)C1=O (configuration not stated) | inactive

The compounds below were run on L929 (assay: Cytotoxicity against mouse L929 cells by MTT assay). Conditions: not given.
Format: cell-based

SMILES | IC50
CC(/C=C/CCCC/C=C/c1oc(=O)c(C)c(O)c1C)=C\C=C\C(C)C(O)C(C)CCc1ccccc1 (configuration not stated) | 22 µM

These compounds were tested on Candida albicans (assay: Antifungal activity against Candida albicans by serial dilution method). Conditions: not given.
Format: functional
Method in brief: (§1)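 MIC by 1:1 serial dilution in 96-well microtiter plates. Yeasts and fungi were grown in MYC medium (1.0% glucose, 1.0% phytone peptone, 50 mM HEPES, pH 7.0).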

MIC | SMILES
> 67 µg/mL | CC1=C(CC(O)CC(O)\C=C/C=C/C(C)=C/C=C/C(C)C(O)C(C)CCc2ccccc2)N(CCO)C(C)(O)C1=O (configuration not stated)
> 67 µg/mL | CC(/C=C/CCCC/C=C/c1oc(=O)c(C)c(O)c1C)=C\C=C\C(C)C(O)C(C)CCc1ccccc1 (configuration not stated)
> 67 µg/mL | CC1=C(CC(O)CC(O)\C=C/C=C/C(C)=C/C=C/C(C)C(O)C(C)CCc2ccccc2)OC(C)(O)C1=O (configuration not stated)

Each compound was assayed on Mycolicibacterium phlei (assay: Antibacterial activity against Mycobacterium phlei by serial dilution method). Conditions: not given.
Format: functional

MIC | SMILES
> 67 µg/mL | CC1=C(CC(O)CC(O)\C=C/C=C/C(C)=C/C=C/C(C)C(O)C(C)CCc2ccccc2)N(CCO)C(C)(O)C1=O (configuration not stated)
> 67 µg/mL | CC(/C=C/CCCC/C=C/c1oc(=O)c(C)c(O)c1C)=C\C=C\C(C)C(O)C(C)CCc1ccccc1 (configuration not stated)
> 67 µg/mL | CC1=C(CC(O)CC(O)\C=C/C=C/C(C)=C/C=C/C(C)C(O)C(C)CCc2ccccc2)OC(C)(O)C1=O (configuration not stated)

Each compound was assayed on Wickerhamomyces anomalus (assay: Antifungal activity against Pichia anomala by serial dilution method). Conditions: Hansenula anomala.
Format: functional
Method in brief: as §1

MIC | SMILES
> 67 µg/mL | CC1=C(CC(O)CC(O)\C=C/C=C/C(C)=C/C=C/C(C)C(O)C(C)CCc2ccccc2)N(CCO)C(C)(O)C1=O (configuration not stated)
> 67 µg/mL | CC(/C=C/CCCC/C=C/c1oc(=O)c(C)c(O)c1C)=C\C=C\C(C)C(O)C(C)CCc1ccccc1 (configuration not stated)
> 67 µg/mL | CC1=C(CC(O)CC(O)\C=C/C=C/C(C)=C/C=C/C(C)C(O)C(C)CCc2ccccc2)OC(C)(O)C1=O (configuration not stated)

What follows are compounds tested on Leishmania donovani (assay: Antiparasitic activity against Leishmania donovani axenic amastigotes). Conditions: not given.
Format: functional, organism-based

SMILES | Activity
CC1=C(CC(O)CC(O)\C=C/C=C/C(C)=C/C=C/C(C)C(O)C(C)CCc2ccccc2)OC(C)(O)C1=O (configuration not stated) | inactive

The compounds below were run on Plasmodium falciparum (assay: Antiparasitic activity against Plasmodium falciparum K1). Conditions: not given.
Format: functional, organism-based

SMILES | Activity
CC1=C(CC(O)CC(O)\C=C/C=C/C(C)=C/C=C/C(C)C(O)C(C)CCc2ccccc2)OC(C)(O)C1=O (configuration not stated) | inactive

Each compound was assayed on Staphylococcus aureus (assay: Antibacterial activity against Staphylococcus aureus by serial dilution method). Conditions: not given.
Format: functional

MIC | SMILES
> 67 µg/mL | CC1=C(CC(O)CC(O)\C=C/C=C/C(C)=C/C=C/C(C)C(O)C(C)CCc2ccccc2)N(CCO)C(C)(O)C1=O (configuration not stated)
> 67 µg/mL | CC(/C=C/CCCC/C=C/c1oc(=O)c(C)c(O)c1C)=C\C=C\C(C)C(O)C(C)CCc1ccccc1 (configuration not stated)
> 67 µg/mL | CC1=C(CC(O)CC(O)\C=C/C=C/C(C)=C/C=C/C(C)C(O)C(C)CCc2ccccc2)OC(C)(O)C1=O (configuration not stated)

What follows are compounds tested on Chromobacterium violaceum (assay: Antibacterial activity against Chromobacterium violaceum by serial dilution method). Conditions: not given.
Format: functional

MIC | SMILES
> 67 µg/mL | CC1=C(CC(O)CC(O)\C=C/C=C/C(C)=C/C=C/C(C)C(O)C(C)CCc2ccccc2)N(CCO)C(C)(O)C1=O (configuration not stated)
> 67 µg/mL | CC(/C=C/CCCC/C=C/c1oc(=O)c(C)c(O)c1C)=C\C=C\C(C)C(O)C(C)CCc1ccccc1 (configuration not stated)
> 67 µg/mL | CC1=C(CC(O)CC(O)\C=C/C=C/C(C)=C/C=C/C(C)C(O)C(C)CCc2ccccc2)OC(C)(O)C1=O (configuration not stated)

These compounds were tested on Nocardia (assay: Antibacterial activity against Nocardia flava by serial dilution method). Conditions: not given.
Format: functional

MIC | SMILES
> 67 µg/mL | CC1=C(CC(O)CC(O)\C=C/C=C/C(C)=C/C=C/C(C)C(O)C(C)CCc2ccccc2)N(CCO)C(C)(O)C1=O (configuration not stated)
> 67 µg/mL | CC1=C(CC(O)CC(O)\C=C/C=C/C(C)=C/C=C/C(C)C(O)C(C)CCc2ccccc2)OC(C)(O)C1=O (configuration not stated)

Same assay, conditions: read-out: MIC

MIC | SMILES
16.6 µg/mL (≈ 32.9 µM) | CC(/C=C/CCCC/C=C/c1oc(=O)c(C)c(O)c1C)=C\C=C\C(C)C(O)C(C)CCc1ccccc1 (configuration not stated)

Each compound was assayed on Schizosaccharomyces pombe (assay: Antifungal activity against Schizosaccharomyces pombe by serial dilution method). Conditions: not given.
Format: functional
Method in brief: as §1

MIC | SMILES
> 67 µg/mL | CC1=C(CC(O)CC(O)\C=C/C=C/C(C)=C/C=C/C(C)C(O)C(C)CCc2ccccc2)N(CCO)C(C)(O)C1=O (configuration not stated)
> 67 µg/mL | CC(/C=C/CCCC/C=C/c1oc(=O)c(C)c(O)c1C)=C\C=C\C(C)C(O)C(C)CCc1ccccc1 (configuration not stated)
> 67 µg/mL | CC1=C(CC(O)CC(O)\C=C/C=C/C(C)=C/C=C/C(C)C(O)C(C)CCc2ccccc2)OC(C)(O)C1=O (configuration not stated)

The compounds below were run on Mucor hiemalis (assay: Antifungal activity against Mucor hiemalis by serial dilution method). Conditions: not given.
Format: functional
Method in brief: as §1

MIC | SMILES
> 67 µg/mL | CC1=C(CC(O)CC(O)\C=C/C=C/C(C)=C/C=C/C(C)C(O)C(C)CCc2ccccc2)N(CCO)C(C)(O)C1=O (configuration not stated)
> 67 µg/mL | CC1=C(CC(O)CC(O)\C=C/C=C/C(C)=C/C=C/C(C)C(O)C(C)CCc2ccccc2)OC(C)(O)C1=O (configuration not stated)

Same assay, conditions: read-out: MIC

MIC | SMILES
33.3 µg/mL (≈ 66 µM) | CC(/C=C/CCCC/C=C/c1oc(=O)c(C)c(O)c1C)=C\C=C\C(C)C(O)C(C)CCc1ccccc1 (configuration not stated)

These compounds were tested on Micrococcus luteus (assay: Antibacterial activity against Micrococcus luteus by serial dilution method). Conditions: not given.
Format: functional

MIC | SMILES
> 67 µg/mL | CC1=C(CC(O)CC(O)\C=C/C=C/C(C)=C/C=C/C(C)C(O)C(C)CCc2ccccc2)N(CCO)C(C)(O)C1=O (configuration not stated)
> 67 µg/mL | CC(/C=C/CCCC/C=C/c1oc(=O)c(C)c(O)c1C)=C\C=C\C(C)C(O)C(C)CCc1ccccc1 (configuration not stated)
> 67 µg/mL | CC1=C(CC(O)CC(O)\C=C/C=C/C(C)=C/C=C/C(C)C(O)C(C)CCc2ccccc2)OC(C)(O)C1=O (configuration not stated)

The compounds below were run on Pseudomonas aeruginosa (assay: Antibacterial activity against Pseudomonas aeruginosa by serial dilution method). Conditions: not given.
Format: functional

MIC | SMILES
> 67 µg/mL | CC1=C(CC(O)CC(O)\C=C/C=C/C(C)=C/C=C/C(C)C(O)C(C)CCc2ccccc2)N(CCO)C(C)(O)C1=O (configuration not stated)
> 67 µg/mL | CC(/C=C/CCCC/C=C/c1oc(=O)c(C)c(O)c1C)=C\C=C\C(C)C(O)C(C)CCc1ccccc1 (configuration not stated)
> 67 µg/mL | CC1=C(CC(O)CC(O)\C=C/C=C/C(C)=C/C=C/C(C)C(O)C(C)CCc2ccccc2)OC(C)(O)C1=O (configuration not stated)

What follows are compounds tested on Escherichia coli (assay: Antibacterial activity against Escherichia coli TolC by serial dilution method). Conditions: not given.
Format: functional

MIC | SMILES
> 67 µg/mL | CC1=C(CC(O)CC(O)\C=C/C=C/C(C)=C/C=C/C(C)C(O)C(C)CCc2ccccc2)N(CCO)C(C)(O)C1=O (configuration not stated)
> 67 µg/mL | CC(/C=C/CCCC/C=C/c1oc(=O)c(C)c(O)c1C)=C\C=C\C(C)C(O)C(C)CCc1ccccc1 (configuration not stated)
> 67 µg/mL | CC1=C(CC(O)CC(O)\C=C/C=C/C(C)=C/C=C/C(C)C(O)C(C)CCc2ccccc2)OC(C)(O)C1=O (configuration not stated)

These compounds were tested on Trypanosoma cruzi (assay: Antiparasitic activity against Trypanosoma cruzi). Conditions: not given.
Format: functional, organism-based

SMILES | Activity
CC1=C(CC(O)CC(O)\C=C/C=C/C(C)=C/C=C/C(C)C(O)C(C)CCc2ccccc2)OC(C)(O)C1=O (configuration not stated) | inactive

These compounds were tested on Rhodotorula glutinis (assay: Antifungal activity against Rhodotorula glutinis by serial dilution method). Conditions: not given.
Format: functional
Method in brief: as §1

MIC | SMILES
> 67 µg/mL | CC1=C(CC(O)CC(O)\C=C/C=C/C(C)=C/C=C/C(C)C(O)C(C)CCc2ccccc2)N(CCO)C(C)(O)C1=O (configuration not stated)
> 67 µg/mL | CC(/C=C/CCCC/C=C/c1oc(=O)c(C)c(O)c1C)=C\C=C\C(C)C(O)C(C)CCc1ccccc1 (configuration not stated)
> 67 µg/mL | CC1=C(CC(O)CC(O)\C=C/C=C/C(C)=C/C=C/C(C)C(O)C(C)CCc2ccccc2)OC(C)(O)C1=O (configuration not stated)

Each compound was assayed on HUVEC (assay: Cytotoxicity against HUVEC by MTT assay). Conditions: Homo sapiens.
Format: cell-based

SMILES | IC50
CC1=C(CC(O)CC(O)\C=C/C=C/C(C)=C/C=C/C(C)C(O)C(C)CCc2ccccc2)OC(C)(O)C1=O (configuration not stated) | 2.67 µM
